Results published in ChEMBL document CHEMBL4190292, “Electrophilic Triterpenoid Enones: A Comparative Thiol-Trapping and Bioactivity Study” (J Nat Prod, 2017).

Legend:
Assay type in all cases: cell-based
[1] = Inhibition of TNF-alpha stimulated NF-kappaB (unknown origin) expressed in mouse NIH/3T3 cells after 6 hrs by luciferase reporter gene assay; settings: NIH3T3, 6 h
How it was run: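 NIH-3T3-KBF-Luc mouse fibroblasts given TNFα (20 ng/mL) with or without compounds for 6 h. Cells washed, lysed in Tris-phosphate pH 7.8 buffer, and luciferase read on the supernatant. Inhibition expressed as percent of TNFα-induced NF-κB activity (100%). Mean of at least five independent experiments.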

[2] = target: T1, Nuclear factor erythroid 2-related factor 2 (Homo sapiens) (UniProt Q16236); test: Activation of Nrf2 (unknown origin) expressed in human HaCaT-ARE-luc cells after 6 hrs by luciferase reporter gene assay relative to control tertbutylhydroquinone
T1 sequence (whole entry): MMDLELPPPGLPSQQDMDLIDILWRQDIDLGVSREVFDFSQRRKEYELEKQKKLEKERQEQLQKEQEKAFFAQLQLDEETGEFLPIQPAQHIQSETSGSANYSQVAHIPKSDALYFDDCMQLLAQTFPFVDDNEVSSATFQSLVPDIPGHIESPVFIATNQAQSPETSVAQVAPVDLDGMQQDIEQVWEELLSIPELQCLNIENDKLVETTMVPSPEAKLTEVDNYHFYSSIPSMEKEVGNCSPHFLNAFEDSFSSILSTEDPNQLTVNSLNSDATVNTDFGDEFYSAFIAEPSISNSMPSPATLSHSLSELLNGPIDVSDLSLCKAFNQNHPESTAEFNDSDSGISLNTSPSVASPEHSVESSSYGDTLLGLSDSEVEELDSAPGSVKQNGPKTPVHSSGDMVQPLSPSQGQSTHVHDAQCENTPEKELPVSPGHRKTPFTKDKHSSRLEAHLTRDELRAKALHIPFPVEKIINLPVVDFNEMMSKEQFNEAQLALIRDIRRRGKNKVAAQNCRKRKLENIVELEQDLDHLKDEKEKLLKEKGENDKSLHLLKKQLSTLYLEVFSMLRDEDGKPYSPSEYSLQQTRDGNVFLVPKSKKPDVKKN

[3] = target: T2, Nuclear factor erythroid 2-related factor 2 (Homo sapiens, UniProt Q16236); test: Activation of Nrf2 (unknown origin) expressed in human HaCaT-ARE-luc cells after 6 hrs by luciferase reporter gene assay
T2 sequence (Q16236 whole entry): T1 sequence (whole entry)
How it was run: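 HaCaT-ARE-Luc keratinocytes in DMEM with 10% FBS, 37 °C, 5% CO2, exposed to compounds for 6 h. Cells then washed with PBS and lysed (Tris-phosphate pH 7.8, MgCl2, DTT, Triton X-100, glycerol, 15 min RT). Luciferase RLU read on the supernatant and EC50 derived. Mean of at least five independent experiments.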

[4] = target: Signal transducer and activator of transcription 3 (Homo sapiens, UniProt P40763); test: Inhibition of IFN-gamma stimulated STAT3 (unknown origin) expressed in human HeLa cells after 6 hrs by luciferase reporter gene assay
Sequence of Signal transducer and activator of transcription 3 (P40763 whole entry): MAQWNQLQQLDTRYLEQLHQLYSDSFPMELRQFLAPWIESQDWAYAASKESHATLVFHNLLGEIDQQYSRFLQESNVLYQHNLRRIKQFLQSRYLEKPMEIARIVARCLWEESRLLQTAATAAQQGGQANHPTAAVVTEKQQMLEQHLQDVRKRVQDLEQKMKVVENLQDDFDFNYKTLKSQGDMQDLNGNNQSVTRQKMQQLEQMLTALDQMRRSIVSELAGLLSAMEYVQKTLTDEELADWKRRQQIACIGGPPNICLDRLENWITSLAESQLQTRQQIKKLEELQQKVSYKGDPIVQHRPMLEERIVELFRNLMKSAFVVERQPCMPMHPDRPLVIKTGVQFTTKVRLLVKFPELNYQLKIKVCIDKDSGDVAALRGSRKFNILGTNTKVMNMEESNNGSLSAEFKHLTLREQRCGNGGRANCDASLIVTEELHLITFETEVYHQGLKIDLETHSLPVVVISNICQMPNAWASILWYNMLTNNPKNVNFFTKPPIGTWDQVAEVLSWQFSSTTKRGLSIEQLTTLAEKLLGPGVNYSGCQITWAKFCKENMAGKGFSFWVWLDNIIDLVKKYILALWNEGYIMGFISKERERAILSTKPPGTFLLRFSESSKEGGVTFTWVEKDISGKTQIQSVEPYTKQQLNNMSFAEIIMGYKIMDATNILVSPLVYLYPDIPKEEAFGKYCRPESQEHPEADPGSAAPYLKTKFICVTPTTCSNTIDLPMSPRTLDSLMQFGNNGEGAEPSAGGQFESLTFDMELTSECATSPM
How it was run: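 HeLa-STAT3-Luc cells stimulated with γIFN (20 IU/mL) with or without compounds for 6 h. PBS-washed cells lysed 15 min at room temperature and luciferase RLU measured. Values expressed as percent inhibition of IFN-γ-induced activity (taken as 100%). Mean of at least five independent experiments.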

HaCaT = test: Cytotoxicity against human HaCaT cells harboring pARE-Luc assessed as reduction in cell viability at >5 to 10 uM
HeLa = test: Cytotoxicity against human HeLa cells harboring pSTAT3-Luc assessed as reduction in cell viability at >5 to 10 uM

Row | Compound | IC50 [1] [µM] | also measured
1 | COC(=O)[C@]12CCC(C)(C)C[C@H]1C1=CC[C@@H]3[C@@]4(C)C=C(I)C(=O)C(C)(C)[C@@H]4CC[C@@]3(C)[C@]1(C)CC2 | > 25 | –
2 | CCOC(=O)/C=C/C1=C[C@]2(C)[C@H]3CC=C4[C@@H]5CC(C)(C)CC[C@]5(C(=O)OC)CC[C@@]4(C)[C@]3(C)CC[C@H]2C(C)(C)C1=O | > 25 | –
3 | COC(=O)[C@]12CCC(C)(C)C[C@H]1[C@H]1C(=O)C=C3[C@@]4(C)C=C(C#N)C(=O)C(C)(C)[C@@H]4CC[C@@]3(C)[C@]1(C)CC2 [BARDOXOLONE METHYL] | 1.2 to 2.38 | Ratio [2]: 40.9
4 | COC(=O)[C@]12CCC(C)(C)C[C@H]1C1=CC[C@@H]3[C@@]4(C)C=C(C(=O)O)C(=O)C(C)(C)[C@@H]4CC[C@@]3(C)[C@]1(C)CC2 | > 25 | Ratio [2]: 0.41
5 | COC(=O)[C@]12CCC(C)(C)C[C@H]1C1=CC[C@@H]3[C@@]4(C)C=CC(=O)C(C)(C)[C@@H]4CC[C@@]3(C)[C@]1(C)CC2 | > 25 | –
6 | COC(=O)[C@]12CCC(C)(C)C[C@H]1C1=CC[C@@H]3[C@@]4(C)C=C(c5ccc(OC)cc5)C(=O)C(C)(C)[C@@H]4CC[C@@]3(C)[C@]1(C)CC2 | > 25 | –
7 | COC(=O)[C@]12CCC(C)(C)C[C@H]1C1=CC[C@@H]3[C@@]4(C)C=C(C#Cc5ccccc5)C(=O)C(C)(C)[C@@H]4CC[C@@]3(C)[C@]1(C)CC2 | > 25 | –
8 | COC(=O)[C@]12CCC(C)(C)C[C@H]1C1=CC[C@@H]3[C@@]4(C)CCC(=O)C(C)(C)[C@@H]4CC[C@@]3(C)[C@]1(C)CC2 | > 25 | –
9 | COC(=O)[C@]12CCC(C)(C)C[C@H]1C1=CC[C@@H]3[C@@]4(C)CC(C#N)=C(O)C(C)(C)[C@@H]4CC[C@@]3(C)[C@]1(C)CC2 | > 25 | –
10 | COC(=O)[C@]12CCC(C)(C)C[C@H]1C1=CC[C@@H]3[C@@]4(C)Cc5cnoc5C(C)(C)[C@@H]4CC[C@@]3(C)[C@]1(C)CC2 | > 25 | –
11 | COC(=O)[C@]12CCC(C)(C)C[C@H]1C1=CC[C@@H]3[C@@]4(C)C=C(c5ccc(C#N)cc5)C(=O)C(C)(C)[C@@H]4CC[C@@]3(C)[C@]1(C)CC2 | > 25 | –
12 | COC(=O)[C@]12CCC(C)(C)C[C@H]1C1=CC[C@@H]3[C@@]4(C)C=C(C=O)C(=O)C(C)(C)[C@@H]4CC[C@@]3(C)[C@]1(C)CC2 | 7.69 | EC50 [3]: Nd(Toxic); IC50 [4]: Nd(Toxic); Activity (HaCaT): Toxic; Activity (HeLa): Toxic
13 | COC(=O)[C@]12CCC(C)(C)C[C@H]1C1=CC[C@@H]3[C@@]4(C)C=C(c5ccccc5)C(=O)C(C)(C)[C@@H]4CC[C@@]3(C)[C@]1(C)CC2 | > 25 | –
14 | COC(=O)[C@]12CCC(C)(C)C[C@H]1C1=CC[C@@H]3[C@@]4(C)C=C(Br)C(=O)C(C)(C)[C@@H]4CC[C@@]3(C)[C@]1(C)CC2 | > 25 | –
15 | COC(=O)C1=C[C@]2(C)[C@H]3CC=C4[C@@H]5CC(C)(C)CC[C@]5(C(=O)OC)CC[C@@]4(C)[C@]3(C)CC[C@H]2C(C)(C)C1=O | > 25 | –
16 | COC(=O)[C@]12CCC(C)(C)C[C@H]1C1=CC[C@@H]3[C@@]4(C)C=C(OC(C)=O)C(=O)C(C)(C)[C@@H]4CC[C@@]3(C)[C@]1(C)CC2 | > 25 | –
17 | CC1(C)CC[C@]2(C(=O)O)CC[C@]3(C)C(=CC[C@@H]4[C@@]5(C)CC[C@H](O)C(C)(C)[C@@H]5CC[C@]43C)[C@@H]2C1 [OLEANOLIC_ACID] | > 50 | –
18 | COC(=O)[C@]12CCC(C)(C)C[C@H]1C1=CC[C@@H]3[C@@]4(C)C=C(C#N)C(=O)C(C)(C)[C@@H]4CC[C@@]3(C)[C@]1(C)CC2 | 15.3 | Ratio [2]: 1.69
19 | COC(=O)[C@]12CCC(C)(C)C[C@H]1C1=CC[C@@H]3[C@@]4(C)CC(C=O)=C(O)C(C)(C)[C@@H]4CC[C@@]3(C)[C@]1(C)CC2 | > 25 | –
